Assay outcomes (PubChem)
The list is not random: actives were taken first. Their share in the collection is about 2.3%.
GalR3 antag = blocks the human galanin receptor 3; inhibition, % at 3 µM; 360,000 tested, 0.44% active; HEK293 GalR3-CNG cAMP membrane potential fluorescence; galR3 body fused to GalR1 C-terminus; O60755; AID 651719;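 active means inhibition above the screen-wide average plus 3 SD, cut at about 13% in these data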;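 further: forskolin and galanin both at EC90 stimulate the cells; cAMP rise reported by CNG channel membrane potential dye signal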
Target sequence (O60755 1-299 limits assumed): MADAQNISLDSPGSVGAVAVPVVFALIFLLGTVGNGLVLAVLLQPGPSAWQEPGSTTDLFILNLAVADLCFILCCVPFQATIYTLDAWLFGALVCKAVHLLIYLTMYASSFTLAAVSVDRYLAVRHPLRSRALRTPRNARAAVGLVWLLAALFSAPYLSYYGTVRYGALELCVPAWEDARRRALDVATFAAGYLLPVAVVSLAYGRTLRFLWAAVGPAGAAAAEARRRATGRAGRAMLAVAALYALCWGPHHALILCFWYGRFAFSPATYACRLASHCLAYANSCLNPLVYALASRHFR
NR2E3 ag-1 = activates human NR2E3 receptor; Q9Y5X4; CHO-S Gal4-NCOR/VP16-NR2E3 two-hybrid, luciferase; inhibition of corepressor binding, % at 3.98 µM; 360,000 tested, 0.35% active;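 active means inhibition above the mean of all tested compounds plus 3 SD, cut at about 70% in these data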;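 further: higher means lower luciferase signal from less NR2E3 corepressor binding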
NR2F2 inh = NR2F2 (human) inhibition, primary screen; inhibition, % at 8.6 µM; P24468; 370,000 tested, 0.7% active; HEK293T NGFI-A luciferase reporter, luminescence;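 active means inhibition above a per-plate cutoff, mean inhibition of test wells between control levels plus 3 SD, cut at about 38% in these data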;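 further: cells cotransfected with COUP-TFII expression vector driving the NGFI-A reporter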
Target sequence (P24468 whole entry, looked up): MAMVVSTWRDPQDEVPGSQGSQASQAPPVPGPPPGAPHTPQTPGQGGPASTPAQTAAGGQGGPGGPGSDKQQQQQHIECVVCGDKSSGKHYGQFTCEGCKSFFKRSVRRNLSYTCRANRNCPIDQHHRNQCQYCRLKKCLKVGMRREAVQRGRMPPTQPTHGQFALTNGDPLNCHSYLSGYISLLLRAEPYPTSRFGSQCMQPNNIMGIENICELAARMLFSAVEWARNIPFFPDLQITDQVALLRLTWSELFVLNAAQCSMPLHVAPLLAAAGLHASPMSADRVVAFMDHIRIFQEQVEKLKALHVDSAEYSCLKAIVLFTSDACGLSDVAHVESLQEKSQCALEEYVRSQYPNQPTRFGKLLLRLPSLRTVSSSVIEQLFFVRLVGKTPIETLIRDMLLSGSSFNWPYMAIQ
CHT inh = inhibits the human high affinity choline transporter. B-score at 10 µM. CHT-expressing cells, membrane potential dye, choline response; hits give low values. 310,000 tested, 0.86% active. Q9GZV3. AID 488975;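 active means B-score over 3 SD under the library average, and starting fluorescence ratio not unusually high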;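 further: choline stimulus applied at its EC90 after an EC20 pre-addition; B-score computed on integrated fluorescence ratio after choline addition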
NR2E3 ag-2 = activates human photoreceptor nuclear receptor NR2E3 | GST-NR2E3/biotin-RetCOR TR-FRET, 1536-well | inhibition of corepressor binding, % at 4.78 µM | 320,000 tested, 0.12% active;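 active means percent inhibition above the cutoff of mean plus 3 SD of all tested compounds, set per screening campaign, cut at about 20% in these data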
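System: GST-tagged NR2E3 plus biotinylated RetCOR corepressor; Buffer or medium: pH 7.5 Tris-based buffer; Probe or stimulus: RetCOR corepressor, biotinylated, 7 nM; Doses: compound at 4.8 µM, single dose; Schedule: 5 h incubation at 4 °C; Technique: time-resolved FRET; Evaluation: percent inhibition of TR-FRET ratio; Replication: one well per compound, singlicate testing.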
CHT PAM = human CHT allosteric activation | B-score at 10 µM | 310,000 tested, 0.49% active | CHT-expressing cells, membrane potential dye, choline EC20; hits give high values; LV-AA mutant CHT in HEK293 cells | Q9GZV3;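 active means initial fluorescence not abnormally high and integrated response B-score, plate-corrected, over 3 SD above library mean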
CHT block conf = human CHT inhibition, confirmatory screen. shares compounds with CHT inh. AID 493221. 2,400 tested, 70% active. CHT-expressing cells, choline membrane potential dye; LV-to-AA substituted CHT, HEK293 cells. CHT activity remaining % of control (hits give low values), % at 10 µM;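 active means choline transporter activity left, mean of duplicates at 10 µM, below buffer-only control mean minus 3 SD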;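 further: depolarization triggered by choline at its EC90 following an EC20 pre-addition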
HEK293 CHT ctr = counter-screen for CHT inhibitors: effect in parental HEK293 cells; shares compounds with CHT inh; membrane potential dye, choline response; active = decrease or increase beyond buffer ±3SD; membrane potential ratio readout (active if shifted either direction beyond buffer ±3SD; no single direction) at 10 µM; 2,400 tested, 4% active; AID 493222;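 further: parental cells lack the transporter so any hit is non-specific; ratio is peak minus trough fluorescence over baseline after EC90 choline challenge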
NR2E3 ag conf = confirmation of human NR2E3 agonists; shares compounds with NR2E3 ag-1; CHO-S mammalian two-hybrid NR2E3-NCOR, luciferase luminescence; inhibition, % at 3.98 µM; 2,300 tested, 51% active;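 active means average inhibition above a cutoff equal to the mean inhibition of all tested compounds plus one SD, cut at about 70% in these data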
GAL4-VP16 luc = reduces GAL4-VP16 reporter signal in NR2E3 counterscreen; shares compounds with NR2E3 ag-1; CHO-S GAL4-VP16 luciferase reporter, luminescence; inhibition, % at 3.98 µM; 2,300 tested, 29% active; AID 624379;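 active means mean inhibition above a cutoff equal to the average over all tested compounds plus one standard deviation, cut at about 70% in these data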;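 further: luciferase from a UAS reporter driven by GAL4-VP16 transactivation; higher means less reporter light so more repression of VP16 activity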
GalR3 conf = GalR3 (human) antagonism, confirmation. shares compounds with GalR3 antag. HEK293 GalR3 CNG cAMP biosensor, membrane potential fluorescence; galR3 fused to GalR1 carboxy tail; challenged with forskolin and galanin at EC90. inhibition, % at 3 µM. 1,600 tested, 59% active;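 active means inhibition above the primary screen's cutoff, the mean inhibition of all screened compounds plus 3 SD, cut at about 13% in these data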
HEK-CNG parental = counter-screen for GalR3 antagonists: nonspecific agonists in parental HEK-CNG cells | shares compounds with GalR3 antag | HEK293-CNG parental cells, cAMP membrane potential fluorescence; normalised: DMSO wells 0%, forskolin wells 100% | activation, % at 3 µM | 1,600 tested, 10% active | AID 652268; in the data active means activation above about 1.3%
A number is an active result; i = inactive; nt = no result given.

SMILES | GalR3 antag | NR2E3 ag-1 | NR2F2 inh | CHT inh | NR2E3 ag-2 | CHT PAM | CHT block conf | HEK293 CHT ctr | others
Cc1csc2c(N3CCN(C(=S)Nc4ccc(C(F)(F)F)cc4)CC3)ncnc12 | i | 92 | i | -6.2 | i | i | 55% | i | NR2E3 ag conf=96;GAL4-VP16 luc=87
O=S(=O)(Nc1nc2ccccc2nc1NCC1CCCO1)c1cc(Cl)ccc1Cl (stereo not given) | 15 | i | i | -5.6 | i | i | 45% | i | GalR3 conf=i;HEK-CNG parental=i
C1=C2C[N+]3(CCCC3)CC2Cc2ccc3ccccc3c21 (stereo not given) | i | i | i | -7.6 | i | i | 46% | 2.6
CCOC(=O)[C@]12CCCCC/C=C\1N(Cc1ccc(OC)cc1)C(=O)[C@H]2CC(=O)NCCCOC | nt | nt | i | nt | nt | nt | nt | nt
CCc1nnc(NC(=O)c2nc(S(=O)(=O)Cc3ccc(C)cc3)ncc2Cl)s1 | i | i | i | -8.3 | i | i | 32% | i | NR2E3 ag conf=i;GAL4-VP16 luc=i
COc1ccccc1CC(=O)N1CCN(c2cccc(C(F)(F)F)c2)CC1 | i | i | i | -6.3 | i | i | i | i | NR2E3 ag conf=94;GAL4-VP16 luc=71
O=C(O)/C(=C\c1ccc(-c2ccccc2[N+](=O)[O-])o1)c1ccccc1 | i | i | i | -5.6 | i | i | i | i
COc1cccc(OC)c1OCCCCCc1c(C)n[nH]c1C | i | i | i | -6.5 | i | i | 45% | i | NR2E3 ag conf=i;GAL4-VP16 luc=i
Cc1ccc(-n2c(SCC(=O)Nc3ccc(OCc4ccccc4)cc3)nnc2-c2cnccn2)cc1 | nt | nt | i | nt | nt | nt | nt | nt
O=C(NCc1ccccc1)[C@@H]1C[C@H]1[C@@H](NP(=O)(c1ccccc1)c1ccccc1)c1ccccc1 | i | i | i | i | i | i | nt | nt
C=CCNc1ncnc2c1ncn2C1OC(CO)C(O)C1O (stereo not given) | 99 | i | i | -6 | i | i | 41% | i | GalR3 conf=99;HEK-CNG parental=i
COc1cnc(-c2ccccn2)nc1Sc1cccc(Cl)c1 | i | i | i | i | i | i | nt | nt | NR2E3 ag conf=i;GAL4-VP16 luc=i
CCc1[nH]nc(C(=O)N2CCCC(C(=O)c3cccc(C(F)(F)F)c3)C2)c1C (stereo not given) | i | i | i | i | i | i | nt | nt | NR2E3 ag conf=i;GAL4-VP16 luc=i
CCOC(=O)c1ccc(S(=O)(=O)Nc2ccc3cn[nH]c3c2)cc1 | i | i | i | i | i | i | nt | nt | NR2E3 ag conf=i;GAL4-VP16 luc=i
O=C(N/N=C/c1cccs1)c1n[nH]c2c1CCCC2 | i | i | i | -6.02 | i | i | i | i
N#Cc1c(N)nc2c3c(sc(=N)c2c1N)NC(=O)CC3c1c(F)cccc1Cl (stereo not given) | i | i | i | i | i | i | nt | nt
CCOC(=O)CC[C@@H]1CC[C@]2(CCCN(C(=O)c3ccc4ccccc4n3)C2)O1 | nt | nt | i | nt | nt | nt | nt | nt
CCCc1cc(=O)n2[nH]c(C)c(-c3ccccc3)c2n1 | i | i | i | -5.8 | i | i | i | i
N#C/C(=N\Nc1cccc(C(F)(F)F)c1)C(=O)c1ccsc1 | i | 80 | i | -10 | i | i | 35% | i | NR2E3 ag conf=98;GAL4-VP16 luc=i
C=CCn1c(C)cc(C(=O)CSc2nc3ccccc3[nH]2)c1C | i | i | i | i | i | i | nt | nt | NR2E3 ag conf=i;GAL4-VP16 luc=i
CCc1ccc2c(c1)NC(=O)C2(C)Cc1ccccc1 (stereo not given) | i | i | i | nt | nt | nt | nt | nt
CC[C@H](CO)Nc1nc(Nc2cccc(Cl)c2)c2ncn(C(C)C)c2n1 | i | 92 | i | -9 | i | i | 48% | i | NR2E3 ag conf=74;GAL4-VP16 luc=i
Cc1cccc(C(=O)NNC(=S)NC(=O)c2cccs2)c1 | i | i | i | -7.5 | i | i | 29% | i | NR2E3 ag conf=i;GAL4-VP16 luc=i
CCCn1c(CN2CCN(c3cccc(Cl)c3)CC2)nc2c1c(=O)n(C)c(=O)n2C | nt | 93 | i | -11 | i | i | -13% | i | NR2E3 ag conf=94;GAL4-VP16 luc=85
CC(=O)Oc1cc2c3c(c1)/C(=C1/SC(=S)NC1=O)C(=O)N3C(C)(C)C=C2C | i | i | i | -6.8 | i | i | 37% | i
SMILES | GalR3 antag | NR2E3 ag-1 | NR2F2 inh | CHT inh | NR2E3 ag-2 | CHT PAM | CHT block conf | HEK293 CHT ctr | others
CCOc1cccc2sc(N(CCCN(C)C)C(=O)c3ccc(S(=O)(=O)N(C)c4ccccc4)cc3)nc12 | i | i | i | -5.45 | i | i | i | i
N#C/C(=N\Nc1cccc([N+](=O)[O-])c1)C(=O)c1ccc(Br)cc1 | i | 95 | i | -10 | i | i | 63% | i | NR2E3 ag conf=99;GAL4-VP16 luc=86
COc1cc2c(C#N)c(N3CCOCC3)nc(N)c2c(N)n1 | i | i | i | i | i | i | nt | nt
CCCCOCCCNC(=O)C[C@@H]1C(=O)N2CCCC3=C2[C@@]1(C(=O)OC)CCCC3 | nt | nt | i | nt | nt | nt | nt | nt
O=C(CCC1CCCN(c2ncccn2)C1)NCc1ccc(F)c(F)c1 (stereo not given) | 38 | i | i | -5.8 | i | i | 64% | i | GalR3 conf=i;HEK-CNG parental=i
C[C@@H]1CN([C@@H](C)COC(=O)C(C)(C)C)C(=O)c2cc(NC(=O)Nc3ccccc3)ccc2O[C@@H](C)CCCCO[C@H]1CN(C)S(=O)(=O)c1ccc(F)cc1 | nt | nt | i | nt | nt | nt | nt | nt
COc1cccc(NC(=O)C2CCCN2C(=O)NC2CCC(C)CC2)c1 (stereo not given) | nt | nt | i | nt | nt | nt | nt | nt
Nc1cc2c(cc1Cl)-c1ccc([N+](=O)[O-])cc1C2=NO | i | i | i | nt | nt | nt | nt | nt | NR2E3 ag conf=i;GAL4-VP16 luc=i
OCC[C@@H]1C[C@H](O)[C@@H](O)[C@]2(CCc3ccccc3O2)O1 | i | i | i | i | i | i | nt | nt
CCOc1ccc(-n2c(SCC(N)=O)nnc2-c2cccnc2)cc1 | i | i | i | i | i | i | nt | nt
COC(=O)Cn1ccc(N(C)C)c(C#N)c1=O | i | i | i | -15 | i | i | 8.7% | i
Cc1[nH]nc(SCC(=O)N2CCCCC2)c1[N+](=O)[O-] | i | i | i | i | i | i | nt | nt
